The source of these data is ChEMBL document CHEMBL2331540, “Synthesis and SAR study of pyrrolo[3,4-b]pyridin-7(6H)-one derivatives as melanin concentrating hormone receptor 1 (MCH-R1) antagonists” (Bioorg Med Chem Lett, 2013).

Values after ≈ are worked out from the molar mass of the structure shown.

In general, inhibition refers to the relative decrease from the control value, in per cent. In general, solubility refers to the dissolved amount per volume that the medium holds. What is called half-life is how long it takes for the measured level to halve. As usually defined, the AUC is the area under the concentration-time curve, a measure of exposure. A high value points to high exposure. As a reminder, the IC50 is the point on the concentration scale where inhibition reaches its midpoint.

Sequence of Melanin-concentrating hormone receptor 1 (Q99705 whole entry): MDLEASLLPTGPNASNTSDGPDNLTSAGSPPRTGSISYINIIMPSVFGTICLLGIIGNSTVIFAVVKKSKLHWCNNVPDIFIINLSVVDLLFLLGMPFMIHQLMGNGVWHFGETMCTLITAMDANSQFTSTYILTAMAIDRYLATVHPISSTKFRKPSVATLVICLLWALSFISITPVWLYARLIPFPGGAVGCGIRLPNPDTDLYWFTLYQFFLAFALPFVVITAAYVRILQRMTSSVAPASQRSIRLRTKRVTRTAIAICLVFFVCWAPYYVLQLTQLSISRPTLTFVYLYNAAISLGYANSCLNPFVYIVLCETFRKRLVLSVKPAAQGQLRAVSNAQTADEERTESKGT

One data set deals with CYP3A4 (Homo sapiens, UniProt P08684). In words: Inhibition of CYP3A4 (unknown origin) at 10 uM relative to control. Type of data set: ADME.
Sequence of CYP3A4 (P08684 whole entry): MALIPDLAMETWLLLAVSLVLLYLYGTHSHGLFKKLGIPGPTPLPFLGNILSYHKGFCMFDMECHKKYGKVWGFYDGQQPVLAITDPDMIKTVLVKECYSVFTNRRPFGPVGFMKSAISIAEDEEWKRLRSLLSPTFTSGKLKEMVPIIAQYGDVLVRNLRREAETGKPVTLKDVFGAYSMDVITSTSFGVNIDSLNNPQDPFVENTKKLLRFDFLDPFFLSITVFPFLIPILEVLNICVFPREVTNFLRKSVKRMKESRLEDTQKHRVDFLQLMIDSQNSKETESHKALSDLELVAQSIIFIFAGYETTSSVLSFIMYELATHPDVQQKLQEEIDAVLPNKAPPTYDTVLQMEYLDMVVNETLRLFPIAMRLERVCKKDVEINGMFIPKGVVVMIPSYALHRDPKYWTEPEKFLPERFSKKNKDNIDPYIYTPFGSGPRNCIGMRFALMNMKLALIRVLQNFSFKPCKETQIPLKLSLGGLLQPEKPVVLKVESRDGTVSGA
Settings: not given
Take `COc1cc(N2Cc3ccc(Sc4ccc(F)cc4)nc3C2=O)ccc1OCCN1CCCC1`: the inhibition at 10 µM is under 10%.

For a further data set, the target named is CYP2D6 (Homo sapiens, UniProt P10635). In words: Inhibition of CYP2D6 (unknown origin) at 10 uM relative to control. Type of data set: ADME.
Sequence of CYP2D6 (P10635 whole entry): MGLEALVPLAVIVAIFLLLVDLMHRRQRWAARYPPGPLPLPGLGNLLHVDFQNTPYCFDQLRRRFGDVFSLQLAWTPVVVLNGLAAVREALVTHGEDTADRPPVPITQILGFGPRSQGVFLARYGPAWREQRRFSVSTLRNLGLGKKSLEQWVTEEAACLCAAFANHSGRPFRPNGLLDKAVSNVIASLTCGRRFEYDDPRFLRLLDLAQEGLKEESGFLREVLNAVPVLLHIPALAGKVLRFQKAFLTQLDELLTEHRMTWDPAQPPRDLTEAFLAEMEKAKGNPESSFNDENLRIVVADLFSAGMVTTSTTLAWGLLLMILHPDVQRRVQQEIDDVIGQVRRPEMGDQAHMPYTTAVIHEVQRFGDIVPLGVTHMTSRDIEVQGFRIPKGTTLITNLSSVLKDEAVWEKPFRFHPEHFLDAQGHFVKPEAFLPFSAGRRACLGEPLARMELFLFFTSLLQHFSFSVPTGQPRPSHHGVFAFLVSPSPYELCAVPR
Settings: not given
For the compound `COc1cc(N2Cc3ccc(Sc4ccc(F)cc4)nc3C2=O)ccc1OCCN1CCCC1`, the inhibition at 10 µM is under 10%.

Test system in the next data set: not listed separately
In words: Aqueous solubility of the compound. Type of data set: physicochemical. The following applies: buffer.
In turn, `COc1cc(N2Cc3ccc(Sc4ccc(F)cc4)nc3C2=O)ccc1OCCN1CCCC1` had a solubility of 104 µg/mL (≈ 217 µM).

Test system in a further data set: not listed separately
Description: Permeability of the compound by PAMPA. Type of data set: ADME. The following applies: read-out: permeability. A general note: The PAMPA barrier holds no transporters, so it reflects passive diffusion.
Take `COc1cc(N2Cc3ccc(Sc4ccc(F)cc4)nc3C2=O)ccc1OCCN1CCCC1`: the Papp came to 1.9 ×10⁻⁶ cm/s.

Test system in another data set: not listed separately
In words: Metabolic stability in human liver microsomes measured for 30 mins. Type of data set: ADME, Microsome. Conditions: read-out: Stability. Summed up: (§1)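 Test compound incubated 30 min with human or rat liver microsomes; stability given as percent remaining.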
On the technique in general: Liver microsomes are vesicles of endoplasmic reticulum, rich in cytochrome P450 enzymes.
Turning to `COc1cc(N2Cc3ccc(Sc4ccc(F)cc4)nc3C2=O)ccc1OCCN1CCCC1`, the remaining at 0.5 h came to 97%.

Test system in the next data set: not listed separately
In words: Metabolic stability in rat liver microsomes measured for 30 mins. The following applies: read-out: Stability. Type of data set: ADME, Microsome. Summed up: as §1
`COc1cc(N2Cc3ccc(Sc4ccc(F)cc4)nc3C2=O)ccc1OCCN1CCCC1`: the remaining at 0.5 h came to 79%.

A further data set deals with Rattus norvegicus. Description: Oral bioavailability in rat at 10 mg/kg. Type of data set: ADME, organism-based. Conditions: in vivo. Summed up:
(§2)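 Rats dosed at 10 mg/kg by both iv and po routes, n = 3; plasma pharmacokinetic parameters derived from the iv/po study.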
On to `COc1cc(N2Cc3ccc(Sc4ccccc4)nc3C2=O)ccc1OCCN1CCCC1`, for which the F is listed as 35%.
For the compound `COc1cc(N2Cc3ccc(Sc4ccc(F)cc4)nc3C2=O)ccc1OCCN1CCCC1`, the F was determined as 92%.

The test system of another data set is Rattus norvegicus. Description: Volume of distribution at steady state in rat at 10 mg/kg, po and iv. On the set-up: dose 10 mg/kg, route oral. Type of data set: ADME, organism-based. The following applies: in vivo. Summed up:
as §2
Take `COc1cc(N2Cc3ccc(Sc4ccccc4)nc3C2=O)ccc1OCCN1CCCC1`: the Vdss came to 22.7 L/kg.
The same measure, in the same setting: for `COc1cc(N2Cc3ccc(Sc4ccc(F)cc4)nc3C2=O)ccc1OCCN1CCCC1` the value was 8.3 L/kg.

Test system in the next data set: not listed separately
In words: Half life in rat at 10 mg/kg, po and iv. Type of data set: ADME, organism-based. Also noted: dose 10 mg/kg, route oral. The following applies: in vivo. Summed up:
as §2
The compound `COc1cc(N2Cc3ccc(Sc4ccccc4)nc3C2=O)ccc1OCCN1CCCC1` showed a half-life of 2.8 h.
Still for that read-out and setting: next, `COc1cc(N2Cc3ccc(Sc4ccc(F)cc4)nc3C2=O)ccc1OCCN1CCCC1`: 3.4 h.

Another data set has as its system Rattus norvegicus. In words: AUC in rat at 10 mg/kg, po. Type of data set: ADME, organism-based, Plasma. On the set-up: dose 10 mg/kg, route oral. The following applies: in vivo. An outline of the steps:
as §2
Regarding `COc1cc(N2Cc3ccc(Sc4ccccc4)nc3C2=O)ccc1OCCN1CCCC1`, the area under the curve (AUC) is 320 ng·h/mL.
The same measure, in the same setting: for `COc1cc(N2Cc3ccc(Sc4ccc(F)cc4)nc3C2=O)ccc1OCCN1CCCC1` the value was 5700 ng·h/mL.

Another data set concerns the target Melanin-concentrating hormone receptor 1 (Homo sapiens, UniProt Q99705). In words: Displacement of Eu-MCH from human MCHR1 expressed in CHO cell membranes by TRF assay.
Settings: not given
An outline of the steps: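 Competitive binding on membranes of CHO cells expressing human MCH-R1, with Eu-labeled MCH as tracer; bound label read by time-resolved fluorometry, values given as IC50.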
The compound `COc1cc(N2Cc3ccc(Sc4ccccc4)nc3C2=O)ccc1OCCN1CCCC1` had an IC50 of 20 nM.
Same read-out and setting: for `COc1cc(N2Cc3ccc(Sc4ccc(F)cc4)nc3C2=O)ccc1OCCN1CCCC1` the value was 30 nM; for `COc1cc(N2Cc3ccc(Sc4ccc(Cl)cc4)nc3C2=O)ccc1OCCN1CCCC1`, 40 nM.
Same read-out and setting: next, `COc1cc(N2Cc3ccc(Sc4ccc(C)cc4)nc3C2=O)ccc1OCCN1CCCC1`: 60 nM.
Same read-out and setting: next, `COc1ccc(Sc2ccc3c(n2)C(=O)N(c2ccc(OCCN4CCCC4)c(OC)c2)C3)cc1`: 100 nM; `COc1cc(N2Cc3ccc(Sc4ccc(F)cc4F)nc3C2=O)ccc1OCCN1CCCC1`: 60 nM.
With `COc1cc(N2Cc3ccc(Sc4ccc(F)c(F)c4)nc3C2=O)ccc1OCCN1CCCC1`, the IC50 was 50 nM.
In the case of `COc1cc(N2Cc3ccc(Sc4ccc(F)cc4Cl)nc3C2=O)ccc1OCCN1CCCC1`, the IC50 was determined as 80 nM.
Same read-out and setting: for `COc1cc(N2Cc3ccc(Sc4ccc(F)c(Cl)c4)nc3C2=O)ccc1OCCN1CCCC1` the value was 50 nM; for `COc1cc(N2Cc3ccc(-c4ccc(C(C)(C)C)cc4)nc3C2=O)ccc1OCCN1CCCC1`, 320 nM.
`COc1cc(N2Cc3ccc(-c4cccc(C)c4C)nc3C2=O)ccc1OCCN1CCCC1` registered an IC50 of 190 nM.
Compound `COc1cc(N2Cc3ccc(-c4cc(C)ccc4C)nc3C2=O)ccc1OCCN1CCCC1` yielded a half-inhibitory concentration (IC50) of 300 nM.
In the case of `COc1cc(N2Cc3ccc(-c4ccc(C)c(C)c4)nc3C2=O)ccc1OCCN1CCCC1`, the IC50 turned out to be 180 nM.
`COc1cc(N2Cc3ccc(Cc4ccccc4)nc3C2=O)ccc1OCCN1CCCC1`: the IC50 is 70 nM.
The same measure, in the same setting: for `COc1cc(N2Cc3ccc(Cc4ccccc4C)nc3C2=O)ccc1OCCN1CCCC1` the value was 720 nM; for `COc1cc(N2Cc3ccc(Cc4cccc(F)c4)nc3C2=O)ccc1OCCN1CCCC1`, 410 nM; for `COc1cc(N2Cc3ccc(Cc4ccc(F)cc4)nc3C2=O)ccc1OCCN1CCCC1`, 80 nM.
Turning to `COc1cc(N2Cc3ccc(Cc4ccc(Cl)cc4)nc3C2=O)ccc1OCCN1CCCC1`, the half-maximal inhibitory concentration (IC50) was 120 nM.
Compound `COc1cc(N2Cc3ccc(Cc4ccc(C)cc4)nc3C2=O)ccc1OCCN1CCCC1` came in with an IC50 of 160 nM.
In the case of `COc1cc(N2Cc3ccc(Cc4ccc(C(C)(C)C)cc4)nc3C2=O)ccc1OCCN1CCCC1`, the IC50 was 1910 nM.
Still for that read-out and setting: for `COc1cc(N2Cc3ccc(-c4ccccc4F)nc3C2=O)ccc1OCCN1CCCC1` the value was 4130 nM; for `COc1cc(N2Cc3ccc(-c4ccc(F)cc4)nc3C2=O)ccc1OCCN1CCCC1`, 3100 nM; for `COc1cc(N2Cc3ccc(-c4ccc(C(F)(F)F)cc4)nc3C2=O)ccc1OCCN1CCCC1`, 540 nM.
Same read-out and setting: next, `COc1cc(N2Cc3ccc(-c4ccc(C#N)cc4)nc3C2=O)ccc1OCCN1CCCC1`: 10000 nM.
For the compound `COc1cc(N2Cc3ccc(-c4ccccc4C)nc3C2=O)ccc1OCCN1CCCC1`, the IC50 worked out at 1040 nM.
On to `COc1cc(N2Cc3ccc(-c4ccc(C)cc4)nc3C2=O)ccc1OCCN1CCCC1`, for which the IC50 was 80 nM.
Turning to `CCc1ccccc1-c1ccc2c(n1)C(=O)N(c1ccc(OCCN3CCCC3)c(OC)c1)C2`, the IC50 was determined as 2000 nM.
The same measure, in the same setting: for `CCc1ccc(-c2ccc3c(n2)C(=O)N(c2ccc(OCCN4CCCC4)c(OC)c2)C3)cc1` the value was 50 nM; for `CCCc1ccc(-c2ccc3c(n2)C(=O)N(c2ccc(OCCN4CCCC4)c(OC)c2)C3)cc1`, 210 nM.
Same read-out and setting: for `CCCCc1ccc(-c2ccc3c(n2)C(=O)N(c2ccc(OCCN4CCCC4)c(OC)c2)C3)cc1` the value was 2780 nM; for `COc1cc(N2Cc3ccc(-c4ccc(C(C)C)cc4)nc3C2=O)ccc1OCCN1CCCC1`, 90 nM.
`C=Cc1ccc(-c2ccc3c(n2)C(=O)N(c2ccc(OCCN4CCCC4)c(OC)c2)C3)cc1` gave an IC50 of 130 nM.
On the same count and under the same terms, for `COc1cccc(-c2ccc3c(n2)C(=O)N(c2ccc(OCCN4CCCC4)c(OC)c2)C3)c1` the value was 2010 nM.
On the same count and under the same terms, next, `COc1ccc(-c2ccc3c(n2)C(=O)N(c2ccc(OCCN4CCCC4)c(OC)c2)C3)cc1`: 340 nM; `COc1cc(N2Cc3ccc(-c4ccccc4Cl)nc3C2=O)ccc1OCCN1CCCC1`: 510 nM; `COc1cc(N2Cc3ccc(-c4cccc(Cl)c4)nc3C2=O)ccc1OCCN1CCCC1`: 5650 nM.
Still for that read-out and setting: for `COc1cc(N2Cc3ccc(-c4ccc(Cl)cc4)nc3C2=O)ccc1OCCN1CCCC1` the value was 440 nM; for `COc1cc(N2Cc3ccc(-c4ccccc4)nc3C2=O)ccc1OCCN1CCCC1`, 10000 nM.
Regarding `COc1cc(N2Cc3ccc(-c4ccccc4OC)nc3C2=O)ccc1OCCN1CCCC1`, the IC50 was 7110 nM.
